Rows were chosen to be rich in hits. Some 2.4% of all compounds tested hit in one or more screens of this group.
HNF4A DNA FP = change in binding of human HNF4 alpha to DNA; P41235; HNF4a-FITC DNA binding, fluorescence polarization, 1 h; activity change, % at 10 µM; 360,000 tested, 0.3% active; in the data active = activity change above about 30%, passing the limit was not always enough
PREPL inhibitor = inhibits the human prolyl oligopeptidase-like enzyme. 320,000 tested, 0.68% active. AID 2751. recombinant PREPL, fluorescence polarization activity-based probe. inhibition, % at 5.96 µM; in the data active = inhibition above about 43%;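 also: 0% = enzyme with DMSO and 100% = wells lacking enzyme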
CSN inh = inhibitors of human CSN-mediated cullin deneddylation; Q92905; Purified CSN, SCF-Nedd8-OG deneddylation, fluorescence polarization; inhibition, % at 12.5 µM; 360,000 tested, 0.38% active;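 active = pattern-corrected inhibition above about 35%, with an unprinted fluorescence ratio check between 0.5 and 1.5, limit read from the data, passing the limit was not always enough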;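 also: 0% = enzyme with substrate and 100% = substrate without enzyme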
Target sequence (Q92905 whole entry, looked up, one chain of several): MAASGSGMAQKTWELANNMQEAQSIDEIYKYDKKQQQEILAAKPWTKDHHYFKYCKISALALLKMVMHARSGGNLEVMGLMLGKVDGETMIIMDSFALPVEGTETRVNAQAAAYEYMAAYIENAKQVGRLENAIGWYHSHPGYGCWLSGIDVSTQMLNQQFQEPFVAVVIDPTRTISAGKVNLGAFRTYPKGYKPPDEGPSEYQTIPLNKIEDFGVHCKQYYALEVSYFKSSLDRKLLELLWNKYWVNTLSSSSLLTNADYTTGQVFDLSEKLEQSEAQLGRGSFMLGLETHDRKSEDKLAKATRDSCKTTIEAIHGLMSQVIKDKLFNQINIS
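Test system: Human Csn5 produced in HEK293T cells | Compound: 12.5 µM single point | Times: 90 min, room temperature | Signal: Fluorescence polarization readout | Read-out basis: % inhibition of substrate cleavage by Csn5 | Controls: no-enzyme wells high, enzyme-with-substrate wells low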
Rpn11 inh = blocks the human proteasome subunit Rpn11 | inhibition, % at 20 µM | human 26S proteasome, Ub4-pepOG fluorescence polarization; 20S core pre-blocked with epoxomicin | AID 588493 | 360,000 tested, 0.59% active;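 active = inhibition at 20 µM, scaled to each plate's controls, above about 33%, limit read from the data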
Target sequence (O00487 whole entry, looked up): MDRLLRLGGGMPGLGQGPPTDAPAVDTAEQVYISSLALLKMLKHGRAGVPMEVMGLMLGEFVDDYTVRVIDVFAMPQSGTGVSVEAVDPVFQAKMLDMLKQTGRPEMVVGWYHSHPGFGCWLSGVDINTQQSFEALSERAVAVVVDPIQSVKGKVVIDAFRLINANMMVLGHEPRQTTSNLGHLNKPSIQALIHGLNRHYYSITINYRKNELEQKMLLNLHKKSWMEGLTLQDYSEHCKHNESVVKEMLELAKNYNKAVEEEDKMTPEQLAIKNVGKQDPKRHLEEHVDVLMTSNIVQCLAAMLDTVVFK
Neddyl block = cullin neddylation inhibition; AID 651699; TR-FRET cullin neddylation, biochemical; 360,000 tested, 0.58% active; P61081+Q13564; inhibition, % at 25 µM; in the data active = inhibition above about 36%
Tb MetRS inh = Trypanosoma brucei MetRS inhibition | purified T. brucei MetRS, ATP depletion, Kinase-Glo luminescence | inhibition, % at 11.9 µM | 360,000 tested, 0.4% active | AID 624268;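 active = inhibition above a per-plate cutoff of the control wells' mean inhibition plus 3 SD, cut at about 5.5% in these data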;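 also: 0% = DMSO wells median and 100% = median of wells with control inhibitor compound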
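Dosing: 11.9 µM single point; system: parasite MetRS enzyme; technique: luminescence of leftover ATP; times: 15 min enzyme-compound preincubation, 2 h reaction, 10 min detection, 25 °C; replicates: each compound tested once; read-out basis: percent inhibition relative to median high and low control wells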
Neddyl inh conf = cullin neddylation inhibition, confirmation; TR-FRET cullin neddylation biochemical assay; shares compounds with Neddyl block; 1,800 tested, 13% active; calls only at 25 µM; in the data active = inhibition above about 40%;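 also: neddylation substrate is the cullin 1 ring ligase complex with SKP2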
An asterisk follows results filed as active; i = inactive; nt = no result given; + = active, no number.

SMILES	HNF4A DNA FP	PREPL inhibitor	CSN inh	Rpn11 inh	Neddyl block	Tb MetRS inh	Neddyl inh conf
COc1ccc(C(=O)Nc2cc(OC)c(NC(=O)Nc3ccccc3)cc2OC)cc1	0.8	nt	0.1	7.5	21.0	0.2	nt
O=C(C[C@H]1C=C[C@@H](NC(=O)Cc2cccnc2)[C@@H](CO)O1)NCc1ccc2c(c1)OCO2	2.7	nt	5.2	nt	-4.1	-0.2	nt
COc1ccc(Cl)cc1NC(=O)c1nnn(CC(=O)Nc2ccc(C)c(C)c2)c1N	-2.9	-18.3	-2.0	-4.6	43.7*	-0.2	i
COCCNc1c2c(c(C#N)c3nc4ccccc4n13)CCCC2	1.1	6.9	-5.2	-1.9	52.7*	-0.3	+
COc1ccc2oc(C(=O)OCC(=O)NC3CCCCC3)c(C)c2c1	-4.1	16.7	-4.8	-4.6	66.2*	-0.1	i
CN(C)c1cccc(C(=O)OCC(=O)Nc2ccccc2-c2ccccc2)c1	1.0	6.0	0.5	-0.7	40.0*	0.8	i
CCOC(=O)c1cnn2c(N)c(C#N)cnc12	6.0	5.5	-0.8	-7.9	39.0*	-1.2	i
Cc1cc(F)ccc1S(=O)(=O)Nc1ccccc1C(=O)NCc1cccnc1	3.0	-2.5	-0.6	-6.1	43.7*	-0.3	i
O=C(O)c1ccc2c(=O)n3c(nc2c1)/C(=C/c1ccc(Cl)cc1Cl)CC3	-0.4	-8.1	6.1	2.0	nt	-0.9	nt
C[C@H](NC(=O)c1cc2c(cn1)[nH]c1ccccc12)C(=O)O	2.0	nt	-2.7	-2.8	42.0*	1.6	+
O=C(Nc1ccnn1C1CCN(C(=O)c2cccnc2)CC1)c1cccc(F)c1	3.5	nt	1.0	-1.4	-13.6	-0.2	nt
CC(C)NCC(O)COCCOc1ccc(Cl)cc1 (stereo unspecified)	-2.1	5.0	-0.7	5.2	75.9*	0.1	i
COc1ccccc1-c1nnc(SC/C(O)=C(\C#N)c2nc3ccccc3[nH]2)n1C1CCCCC1	5.6	-11.1	-3.7	5.0	11.9	0.6	nt
COc1cc2c(cc1OC)-c1cc(NC3CCCC3)nc(=O)n1CC2	0.3	5.0	-2.6	6.0	40.9*	0.3	i
CC(C)CNC(=O)C1(C)CCCN1C(=O)c1cccnc1 (stereo unspecified)	-2.3	nt	-0.3	6.1	2.9	0.1	nt
Cc1cc2nc(-c3ccc(SCc4ccc(C#N)cc4)nc3)[nH]c2cc1C	-2.5	-3.6	6.5	13.8	6.8	0.4	nt
COc1ccc(OC)c(/C=N/Nc2cc(C)nc(N3CCOCC3)n2)c1	2.0	11.7	-0.2	0.3	38.6*	-0.2	i
CCOC(=O)C1=C(C(=O)OCC)c2ccc(OC)c(OC)c2C1	2.8	nt	-0.9	2.4	40.8*	-0.3	i
O=C(c1cc(COc2cccc3cccnc23)on1)N1CCC[C@H]1CO	2.3	nt	3.3	-1.6	24.8	-0.2	nt
COc1ccc(-c2nc3c(Cl)cc(C(F)(F)F)cn3c2Cc2ccsc2)cc1OC	6.6	nt	-3.6	nt	-83.9	0.1	nt
CN(c1ccccc1)S(=O)(=O)c1cccc(NC(=O)CN2C(=O)NC3(CCCCC3)C2=O)c1	-3.8	67.8*	-1.7	2.6	-2.2	-0.1	nt
Cc1ccccc1OCC(=O)OCC(=O)NC1CCCC(C)C1C (stereo unspecified)	-4.0	nt	0.6	0.8	9.0	-0.4	nt
CCOC(=O)Cn1nc(/C=C/c2ccc(C(C)C)cc2)ccc1=O	-1.3	-3.2	0.8	4.8	48.8*	-1.0	nt
COC(=O)c1ccccc1NC(=S)N1CCN(c2ccccc2)CC1	-1.8	-2.8	1.9	6.0	-4.1	0.1	nt
CN1CCN2c3ccccc3CC(C#N)(C#N)C2C1 (stereo unspecified)	1.0	nt	0.0	0.9	-4.2	-1.0	nt
SMILES	HNF4A DNA FP	PREPL inhibitor	CSN inh	Rpn11 inh	Neddyl block	Tb MetRS inh	Neddyl inh conf
Cc1ccc(NS(=O)(=O)c2cc(NC(=O)c3ccc4c(c3)NC(=O)CS4)ccc2Cl)c(C)c1	0.1	-24.9	2.9	3.8	48.0*	-0.2	i
CCCCCCCn1c(=N)n(CC(O)c2ccco2)c2ccccc21 (stereo unspecified)	27.8	42.9	56.9	nt	nt	3.0	nt
CNC(=S)NNC(=O)CNc1ccc(C)c(Cl)c1	52.9*	-6.0	-3.1	-12.6	0.3	-0.3	nt
C/C(N)=C(/C#N)C(=O)COC(=O)C1CCC(C(C)(C)C)CC1 (stereo unspecified)	-1.1	-3.2	116.8*	2.6	-7.5	-0.7	nt
COc1ccc(-n2cc(CNCc3cccnc3)c(-c3cccc(F)c3)n2)cc1	2.9	-12.2	-2.3	5.5	48.3*	0.1	+
CCCCn1c2nc3ccccc3nc2c2c(=O)n(CC(C)C)cnc21	-1.9	nt	-3.9	-1.5	37.0*	0.5	i
CCN(CC)c1ccc(C(=O)N/N=C/c2ccc(OC)cc2OC)cc1	3.5	26.9	2.0	7.4	42.2*	0.4	i
c1cc2c3c(cccc3c1)-c1cnccc1-2	-5.5	nt	1.2	-5.4	55.7*	-0.2	+
CCc1ccc(/C=N/N2CCN(c3ccccn3)CC2)cc1	60.6*	-9.5	0.8	-20.1	-8.5	-0.5	nt
CCOP(=O)(OCC)C(Nc1cc(Cl)cc(Cl)c1)c1cccc(O)c1 (stereo unspecified)	4.7	10.7	4.5	2.9	-4.8	2.1	nt
COc1ccc(/C(C)=N/NC(=O)c2ccc(CSc3cccc4cccnc34)cc2)cc1OC	-0.5	-1.3	2.8	-3.6	45.6*	0.4	i
O=C(O)c1cc(O)ccc1NC(=O)C(c1ccccc1)c1ccccc1	-13.1	0.8	1.9	-2.0	nt	2.0	nt
COCCCNC(=O)/C(C#N)=C/c1c(N2CCN(c3ccccc3)CC2)nc2ccccn2c1=O	-1.2	17.2	9.0	-8.5	62.4*	-0.4	+
CC1(Oc2ccccc2)CCN(Cc2csc3ccccc23)C1 (stereo unspecified)	-1.9	nt	4.6	1.3	-6.2	0.1	nt
CO[C@@H]1CN(C)C(=O)c2cc(NC(=O)Nc3cc(F)ccc3F)ccc2OC[C@H](C)NC[C@@H]1C	5.8	nt	-4.4	nt	-1.7	4.5	nt
CC(=O)NCCNc1nc2cc(-c3ccc4c(ccn4C)c3)sc2c(=O)n1C	-0.1	nt	-4.2	-1.5	-129.8	-0.1	nt
O=C(Cc1ccc(Cl)cc1)Nc1ccc2c(c1)C(=O)NC2=O	1.8	-16.1	4.4	-10.8	51.3*	-0.4	nt
CC(C)NCC(O)COCc1ccc(Cl)cc1 (stereo unspecified)	6.3	-7.8	1.2	2.1	-3.7	-0.2	nt
Cc1nn(-c2ccccc2)c2nc3c(cc12)C(=O)CCC3	0.5	-0.3	-9.4	0.3	43.6*	-1.2	i
O=c1[nH]c(CSc2nnc(-c3ccccc3)n2-c2ccccc2)nc2ccccc12	3.9	6.9	2.2	-0.6	-2.0	-0.9	nt
COc1ccc(NC(=O)C2(C)CCN2C(=O)CC2CCCC2)cc1OC (stereo unspecified)	0.0	nt	-2.7	-3.0	7.3	0.2	nt
